ChEMBL document CHEMBL1139239, “A series of cationic sterol lipids with gene transfer and bactericidal activity” (Bioorg Med Chem, 2009)
≈ marks a conversion by molar mass, not a printed value. Calls of active or inactive are those of the source. No cut-off for these calls is given here.

What was measured:
[1] = Toxicity against RBC assessed as hemolytic activity; type: cell-based; conditions: erythrocyte
Method in brief: (§1)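 Donor whole blood in heparin/ACD was chilled to 4°C, pelleted at 1000g and washed three times in phosphate/NaCl/HEPES buffer, then resuspended in PBS. Cells were mixed 1:1 with serial dilutions in PBS and held 1 h at 37°C, then spun. Diluted supernatant was read at 540 nm against buffer, with percent lysis set against 1% Triton X-100.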

Escherichia coli [2] = assay: Antibacterial activity against Escherichia coli MG1655 at 20 uM after 4 hrs; type: functional, organism-based; conditions: 50 uM, in the assay text read “50 uM” for “20 uM”
Method in brief: (§2)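 Killing assay: exponential-phase bacteria suspended in PBS at 10^5–10^6 CFU/ml and preincubated for 1 hour at 37°C. Compound added and exposure lasted 4 hours. Samples were taken, diluted in four ten-fold steps in PBS and plated on agar overnight at 37°C. Colonies were counted manually and averages plotted on a log scale.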

Bacillus subtilis [3] = assay: Antibacterial activity against Bacillus subtilis ATCC 6051 at 20 uM after 4 hrs; type: functional, organism-based; conditions: ATC6051; method in brief: as §2
[4] = Therapeutic index, ratio of MHC for RBC to MIC for Bacillus subtilis ATCC 6051; conditions: red blood cells (RBC); read-out: TI
Method in brief: (§3)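 Ratio of MHC to MIC. MIC: exponential-phase B. subtilis ATC6051 or E. coli MG1655 at 10^5–10^6 CFU/ml in Mueller-Hinton broth, mixed 1:1 with serial dilutions in PBS (50% v/v broth), 20 h at 37°C. MHC: lowest concentration giving ≥2% lysis of washed donor red cells after 1 h at 37°C.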

[5] = Therapeutic index, ratio of MHC for RBC to MIC for Escherichia coli MG1655; conditions: red blood cells (RBC); read-out: TI; method in brief: as §3
Bacillus subtilis [6] = assay: Antibacterial activity against Bacillus subtilis ATCC 6051 after 20 hrs; type: functional
Method in brief: (§4)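 Broth microdilution MIC: exponential-phase bacteria at 10^5 to 10^6 CFU/ml in Mueller-Hinton broth. Compound serial dilutions made in PBS and mixed 1:1 by volume with the cells, so broth is 50% v/v. Incubated 20 hours at 37°C, and the minimum inhibitory concentration was recorded.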

[7] = Toxicity against RBC assessed as hemolytic activity at 1 to 2 mM; type: cell-based, Erythrocyte; conditions: red blood cells (RBC); read-out: Activity; method in brief: as §1
Escherichia coli [8] = assay: Antibacterial activity against Escherichia coli MG1655 after 20 hrs; type: functional; method in brief: as §4
[9] = Toxicity against bovine BAEC cells; type: cell-based, Bos taurus; conditions: cattle
Method in brief: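 Bovine aortic endothelial cells, passage 4–15, grown in DMEM with 10% FBS. Lipoplexes made with or without DOPE at several charge ratios up to 12 were added in serum-free OptiMem for 2 h at 37°C, then replaced with growth medium. About 20 h later, viability was read as ATP luminescence (CellTiter-Glo, 30 min), normalised to naked plasmid DNA, n = 8.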

[10] = Toxicity against RBC assessed as hemolytic activity at 2 mM; type: cell-based; conditions: erythrocyte, 2000 µM; method in brief: as §1

## C[C@H](CCC(=O)NCCCNCCCCNCCCN)[C@H]1CC[C@H]2[C@@H]3CC[C@@H]4C[C@H](O)CC[C@]4(C)[C@H]3CC[C@]12C
[1]
  MHC: 500 µM
Escherichia coli [2]
  Activity: Active
Bacillus subtilis [3]
  Activity: Active
[4]
  selectivity ratio: 9
[5]
  selectivity ratio: 2
Bacillus subtilis [6]; ATC6051, 20 h
  MIC: 57 µM (≈ 32 µg/mL)
[7]
  hemolysis at up to 2000 µM: 30%
Escherichia coli [8]; MG1655, 20 h
  MIC: 228 µM (≈ 128 µg/mL)

## C[C@H](CCC(=O)NCCCNCCCCNCCCN)[C@H]1CC[C@H]2[C@@H]3[C@H](O)C[C@@H]4C[C@H](O)CC[C@]4(C)[C@H]3C[C@H](O)[C@]12C
[1]
  MHC: 500 µM
[4]
  selectivity ratio: < 1
[5]
  selectivity ratio: < 1
Bacillus subtilis [6]; ATC6051, 20 h
  MIC: > 432 µM
[7]
  hemolysis at up to 2000 µM: 30%
Escherichia coli [8]; MG1655, 20 h
  MIC: > 432 µM

## POLYMYXIN B
Bacillus subtilis [6]; ATC6051
  MIC: 1 µM
Escherichia coli [8]
  MIC: 6 µM

## C[C@H](CCC(=O)NCCCNCCCCNCCCN)[C@H]1CC[C@H]2[C@@H]3CC=C4C[C@@H](O)CC[C@]4(C)[C@H]3CC[C@]12C
[1]
  MHC: 1000 µM
[4]
  selectivity ratio: 18
[5]
  selectivity ratio: 9
[9]
  Activity: Toxic
Bacillus subtilis [6]; ATC6051, 20 h
  MIC: 57 µM (≈ 31.9 µg/mL)
[7]
  hemolysis at up to 2000 µM: 30%
Escherichia coli [8]; MG1655, 20 h
  MIC: 115 µM (≈ 64.3 µg/mL)

## C[C@H](CCC(=O)NCCCNCCCCNCCCNC(=O)CC[C@H](C)[C@@H]1CC[C@@H]2[C@@H]3[C@@H](C[C@@H](O)[C@]21C)[C@]1(C)CC[C@H](O)C[C@@H]1C[C@@H]3O)[C@H]1CC[C@H]2[C@@H]3[C@H](O)C[C@@H]4C[C@H](O)CC[C@]4(C)[C@H]3C[C@H](O)[C@]12C
[1]
  MHC: 250 µM
[4]
  selectivity ratio: 61
[10]
  Activity: Toxic
[5]
  selectivity ratio: 15
Bacillus subtilis [6]; ATC6051, 20 h
  MIC: 4 µM (≈ 3.93 µg/mL)
Escherichia coli [8]; MG1655, 20 h
  MIC: 16 µM (≈ 15.7 µg/mL)

## C[C@H](CCC(=O)NCCCNCCCCNCCCN)[C@H]1CCC2=C3CC[C@@H]4C[C@H](O)CC[C@]4(C)[C@H]3C[C@H](O)[C@@]21C
[1]
  MHC: 500 µM
Escherichia coli [2]
  Activity: Active
Bacillus subtilis [3]
  Activity: Active
[4]
  selectivity ratio: 18
[5]
  selectivity ratio: 5
Bacillus subtilis [6]; ATC6051, 20 h
  MIC: 28 µM (≈ 16.1 µg/mL)
[7]
  hemolysis at up to 2000 µM: 30%
Escherichia coli [8]; MG1655, 20 h
  MIC: 111 µM (≈ 63.8 µg/mL)
